Test results published in article PMC4121111 (Clinical cancer research : an official journal of the …, 2014).

Columns and labels:
[1] = tested on: GRPR; conditions: cited from earlier work
[2] = biological target: T1, GRPR (Homo sapiens, UniProt P30550); assay: Cell binding study by FACS, LNCaP cells; format: cell-based; conditions: 3×10^5 cells, 3 pmoles agent in PBS, 15 min, 4 °C, triplicates
In short: (§1)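 Cell lines came from ATCC and were grown per supplier instructions. 3×10^5 cells were incubated with 3 pmoles dye-peptide conjugate in PBS for 15 min at 4 °C, and cell fluorescence was measured. A scrambled-peptide conjugate served as control. For PC3 only, specificity was tested by co-incubation with bombesin (1.5×10−11 to 1.5×10−8 moles). Triplicates.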

[3] = Blood metabolism in living mice; format: in vivo
[4] = biological target: T1, GRPR; assay: Cell binding study by FACS, PC3 cells; format: cell-based; conditions: 3×10^5 cells, 3 pmoles agent in PBS, 15 min, 4 °C, triplicates
In short: as §1

[5] = biological target: GRPR in PC3 tumors (Homo sapiens, UniProt P30550); assay: Photoacoustic imaging of GRPR in PC3 tumors in mice; format: in vivo; conditions: 30 to 60 minutes post injection of 10 nmol
GRPR in PC3 tumors, sequence (P30550 whole entry): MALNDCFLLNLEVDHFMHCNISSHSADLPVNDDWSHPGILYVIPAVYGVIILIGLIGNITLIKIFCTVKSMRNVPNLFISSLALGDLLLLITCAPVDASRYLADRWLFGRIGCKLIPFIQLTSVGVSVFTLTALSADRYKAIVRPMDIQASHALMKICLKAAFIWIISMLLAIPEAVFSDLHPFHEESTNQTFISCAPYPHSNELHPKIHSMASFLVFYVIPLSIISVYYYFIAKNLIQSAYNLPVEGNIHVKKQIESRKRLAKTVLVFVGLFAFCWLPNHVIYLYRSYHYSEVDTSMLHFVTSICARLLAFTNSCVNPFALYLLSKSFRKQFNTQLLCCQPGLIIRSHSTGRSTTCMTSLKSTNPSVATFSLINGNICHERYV
In short: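 Eight-week-old male nude mice carried flank PC3 xenografts (3 million cells, tumors 0.5–0.7 cm). Imaging used photoacoustic CT at 750 nm (100 views, 100 pulses/view) before and 30 and 60 min after tail-vein injection of 10 nmol agent in 200 µL PBS pH 7.4. The scrambled-peptide control group had n=4 and the active group n=6. 3D filtered back-projection; standard deviation.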

T1 sequence (P30550 whole entry): as above

binding to LNCaP cells (cell fluorescence) [2] | binding to PC3 cells (cell fluorescence) [4] | course of tumor photoacoustic signal over time [5] | Substance | binding affinity [1] | functional activity [1] | blood lifetime [3] | level present in blood at 60 minutes postinjection ([3]; HPLC) | composition in mouse blood at 30 minutes post injection (HPLC) ([3]; blood, 30 minutes post injection, HPLC, three mice) | proteolysis in mouse blood ([3]; blood, 30 minutes postinjection, HPLC) | composition in mouse blood at one hour post injection (HPLC) ([3]; blood, 60 minutes post injection, HPLC)
 |  |  | dFQWAVGHStaL-NH2 | high affinity binding | antagonist activity |  |  |  |  | 
minimal binding | intense labeling | increased over time | GGGdFQWAVGHStaL-NH2 [AA3G-740] |  |  | short blood lifetime | low level | major peak observed in blood at 30 minutes post injection was of the parent | no indication of proteolysis | intact agent was still the major component
 | did not show appreciable binding |  | GGGHdFGWStaAQLV-NH2 [CAA3G-740] |  |  |  |  |  |  | 
